Measurements of several laboratories.
Compare with care: the assays were run in different laboratories.
SIRT3: NAD-dependent protein deacetylase sirtuin-3, mitochondrial (SIRT3, Homo sapiens, UniProt Q9NTG7)
PTGS1: Prostaglandin G/H synthase 1 (PTGS1, Ovis aries, UniProt P05979)

CCCC1CC(=O)c2cc(Cl)cc(Br)c2O1 (stereo not drawn)
inhibition (SIRT3; enzyme activity, inhibitor, fluorescence; 200 µM): 7%

Oc1cccc(Nc2nc(-c3ccc(F)cc3F)cs2)c1
inhibition (Sodium-dependent serotonin transporter (SLC6A4, Homo sapiens, UniProt P31645); cell-free assay; 10 µM): -7.7%

O=C(NC1CCC1)[C@H](Cc1c[nH]c2ccccc12)NC(=O)[C@H](CCCCNC(=S)NCc1cc(O)no1)NS(=O)(=O)c1cccc(F)c1
inhibition (SIRT3; enzyme activity, inhibitor; 30 µM): 6%

CCCCCC1CC(=O)c2ccc(F)cc2O1 (stereo not drawn)
inhibition (SIRT3; enzyme activity, inhibitor, fluorescence; 200 µM): 2.2%

O=c1c(O[C@@H]2O[C@H](CO)[C@@H](O)[C@H](O)[C@H]2O)c(-c2ccc(O)cc2)oc2cc(O)cc(O)c12
inhibition (PTGS1; enzyme activity, inhibitor, absorbance; 50 µM): 66.9%

CCCCCCCCCCCCNC(=S)NCCCC[C@H](NC(=O)OCc1ccccc1)C(=O)N[C@@H](Cc1c[nH]c2ccccc12)C(=O)N[C@@H](CCCCNC(=N)N)C(N)=O
inhibition (SIRT3; enzyme activity, inhibitor; 10 µM): 20%

NC(=O)CCNC(=S)NCCCC[C@H](NS(=O)(=O)c1cccc(F)c1)C(=O)N[C@@H](Cc1c[nH]c2ccccc12)C(=O)NC1CCC1
inhibition (SIRT3; enzyme activity, inhibitor; 10 µM): 30%

O=C(c1ccc(Cl)cc1)N(Cc1ccccc1)C1CCCCC1
inhibition (Type-2 angiotensin II receptor (AGTR2, Homo sapiens, UniProt P50052); cell-free assay; 10 µM): 4.4%

O=C(COc1ccc2cc(C(=O)Nc3ccccc3)ccc2c1)NCc1ccc(O)c(O)c1
inhibition (Signal transducer and activator of transcription 5A, SH2 (Homo sapiens, UniProt P42229); ligand displacement, FP; 100 µM): 1%

CCN(Cc1ccccc1C(F)(F)F)C(=O)C1CCN(S(=O)(=O)c2ccc3[nH]ncc3c2)CC1
inhibition (Androgen receptor (Ar, Rattus norvegicus, UniProt P15207); ligand displacement, radioligand; 10 µM): 11%

CN1CCN(CCCOc2ccc(=O)n(-c3ccc(Cl)c(Cl)c3)n2)CC1
inhibition (Transient receptor potential cation channel subfamily V member 1 (TRPV1, Homo sapiens, UniProt Q8NER1); ligand displacement; 1 µM): 17.1%

CCCCCCCCCCCCNC(=S)NCCCC[C@H](NC(=O)C1CCCCC1)C(=O)N[C@H](C)C(=O)N[C@@H](CCCNC(=N)N)C(N)=O
inhibition (SIRT3; enzyme activity, inhibitor; 10 µM): 41%

O=c1c(O)c(-c2ccc(O)cc2)oc2cc(O)cc(O)c12
inhibition (PTGS1; enzyme activity, inhibitor, absorbance; 50 µM): 61.4%

O=C(NC1CCC1)[C@H](Cc1c[nH]c2ccccc12)NC(=O)[C@H](CCCCNC(=S)NCc1n[nH]c(=S)o1)NS(=O)(=O)c1cccc(F)c1
inhibition (SIRT3; enzyme activity, inhibitor; 30 µM): 12%

C[C@@H]1O[C@@H](OC[C@H]2O[C@@H](O[C@H]3[C@H](Oc4c(-c5ccc(O)cc5)oc5cc(O)cc(O)c5c4=O)O[C@H](CO)[C@@H](O)[C@@H]3O)[C@H](O)[C@@H](O)[C@@H]2O)[C@H](O)[C@H](O)[C@H]1O
inhibition (PTGS1; enzyme activity, inhibitor, absorbance; 50 µM): 53.3%

CCCCC[C@H]1CC(=O)c2cc(Cl)cc(Br)c2O1
inhibition (SIRT3; enzyme activity, inhibitor, fluorescence; 200 µM): 3.9%

CCCCNC(=S)NCCCC[C@H](NS(=O)(=O)c1cccc(F)c1)C(=O)N[C@@H](Cc1c[nH]c2ccccc12)C(=O)NC1CCC1
inhibition (SIRT3; enzyme activity, inhibitor; 1 µM): 16%

Cc1ccc(C(=O)Nc2ccc(S(=O)(=O)O)c3cc(S(=O)(=O)O)cc(S(=O)(=O)O)c23)cc1NC(=O)c1cccc(NC(=O)Nc2cccc(C(=O)Nc3cc(C(=O)Nc4ccc(S(=O)(=O)O)c5cc(S(=O)(=O)O)cc(S(=O)(=O)O)c45)ccc3C)c2)c1
inhibition (SIRT3; enzyme activity, inhibitor; 100 µM): 6%

CCN(CC)c1ccc(C2=NNC(=O)CC2C)cc1[N+](=O)[O-] (stereo not drawn)
inhibition (cGMP-inhibited 3',5'-cyclic phosphodiesterase 3B (PDE3B, Homo sapiens, UniProt Q13370); enzyme activity, inhibitor; 0.1 µM): 97%

CCCCCCCCCCCCNC(=S)NCCCC[C@H](NC(=O)OCc1ccccc1)C(=O)N[C@@H](Cc1c[nH]c2ccccc12)C(=O)N[C@@H](CCCCN)C(N)=O
inhibition (SIRT3; enzyme activity, inhibitor; 10 µM): 21%

CCCCCC1C=Cc2cc(Cl)cc(Br)c2O1 (stereo not drawn)
inhibition (SIRT3; enzyme activity, inhibitor, fluorescence; 200 µM): 2%

O=C(Nc1cccc(C(=O)Nc2ccc3[nH]ncc3c2)c1)Nc1ccccc1F
inhibition (BDNF/NT-3 growth factors receptor (NTRK2, Homo sapiens, UniProt Q16620); enzyme activity, inhibitor, FRET; 1 µM): 27.8%

CCCCCC1CC(=O)c2cc([N+](=O)[O-])ccc2O1 (stereo not drawn)
inhibition (SIRT3; enzyme activity, inhibitor, fluorescence; 200 µM): 16%

CCCCCCCCCCCCNC(=S)NCCCC[C@H](NC(=O)OCc1ccccc1)C(=O)N[C@@H](C)C(=O)N[C@@H](CCCNC(=N)N)C(N)=O
inhibition (SIRT3; enzyme activity, inhibitor; 1 µM): 20%

O=C1CC(CCc2c[nH]c3ccccc23)Oc2c(Br)cc(Cl)cc21 (stereo not drawn)
inhibition (SIRT3; enzyme activity, inhibitor, fluorescence; 200 µM): 20%

CC(=S)NCCCC[C@H](NC(=O)OCc1ccccc1)C(=O)N[C@@H](Cc1c[nH]c2ccccc12)C(=O)N[C@@H](CCCNC(=N)N)C(N)=O
inhibition (SIRT3; enzyme activity, inhibitor; 10 µM): 43%

CCCCCCCC1CC(=O)c2cc(Cl)cc(Br)c2O1 (stereo not drawn)
inhibition (SIRT3; enzyme activity, inhibitor, fluorescence; 200 µM): 8.3%

CCCCCCCCCCCCNC(=S)NCCCC[C@H](NS(C)(=O)=O)C(=O)N[C@H](C)C(=O)N[C@@H](CCCNC(=N)N)C(=O)O
inhibition (SIRT3; enzyme activity, inhibitor; 100 µM): 34%

COc1cc(NC(C)=O)c(Cl)cc1C(=O)Nc1nccs1
inhibition (Gamma-aminobutyric acid receptor subunit alpha-1 (GABRA1, Homo sapiens, UniProt P14867); cell-free assay; 10 µM): -34.8%

CN(C)C1CCN(CC#Cc2nn(C3CCCC3)c3nc(NCc4ccccc4)ncc23)C1 (stereo not drawn)
inhibition (Serine/threonine-protein kinase Nek2 (NEK2, Homo sapiens, UniProt P51955); enzyme activity, inhibitor, FRET; 0.1 µM): 2%

CCCCCC1CC(O)c2cc(Cl)cc(Br)c2O1 (stereo not drawn)
inhibition (SIRT3; enzyme activity, inhibitor, fluorescence; 200 µM): 3.6%

CC(=S)NCCCC[C@H](NC(=O)OCc1ccccc1)C(=O)N[C@@H](Cc1c[nH]c2ccccc12)C(=O)N[C@@H](CCC(=O)O)C(N)=O
inhibition (SIRT3; enzyme activity, inhibitor; 10 µM): 9%

C[C@@H]1O[C@@H](O[C@H]2[C@H](Oc3c(-c4ccc(O)cc4)oc4cc(O)cc(O)c4c3=O)O[C@H](CO[C@@H]3O[C@H](CO)[C@@H](O)[C@H](O)[C@H]3O)[C@@H](O)[C@@H]2O)[C@H](O)[C@H](O)[C@H]1O
inhibition (PTGS1; enzyme activity, inhibitor, absorbance; 50 µM): 76.2%
